The pIC50 is the IC50 on a negative log10 scale, so that one unit is a factor of ten. A higher pIC50 goes with a small IC50.

The structures appear in SMILES notation. pIC50: −log10 of the molar value. Activity calls are given as the source filed them. No cut-off for these calls is given here.

Series [1] relates to MCF7. The series can be described thus: Antitumor activity against human MCF7 cells after 3 days by WST1 assay. Type of series: functional, cell-based. As to conditions: MCF7, 72 h. An outline of the steps: (§1)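 Cell lines grown in Iscove's MDM with 5% FCS, 50 µM 2-mercaptoethanol, penicillin and streptomycin; suspension lines kept at 0.5-1.5 × 10^6 cells/mL, adherent lines subconfluent. Cells seeded in triplicate at 10^4 cells/100 µL. Compounds were dissolved in water and added immediately at 0 to 100 µM final. WST.1 read at 440 nm on day 3; IC50 taken from OD versus concentration plots.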
For orientation: Tetrazolium assays rely on reduction of a dye to a coloured formazan, in cell work by metabolically active cells.

A short description of series [2]: Antitumor activity against human OCI-AML1 cells after 3 days by WST1 assay. Format: functional, cell-based. As to conditions: ML1, 72 h. An outline of the steps:
as §1

Series [3] in a line: Antitumor activity against human OCI-LY7 cells after 3 days by WST1 assay. Type of series: functional, cell-based. As to conditions: OCI-Ly7, 72 h. The essentials:
as §1

For a further series, the system named is OVCAR-4. The series can be described thus: Antitumor activity against human OVCAR4 cells after 3 days by WST1 assay. Type of series: functional, cell-based. As to conditions: for pIC50: OVCAR-4, 72 h. An outline of the steps: as §1
The test system of series [4] is MCF7. In words: Antitumor activity against human MCF7 cells up to 50 uM after 3 days by WST1 assay. Type of series: functional, cell-based. The essentials:
as §1

The nature of series [5]: Antitumor activity against human SKW3 cells after 3 days by WST1 assay. Type of series: functional, cell-based. As to conditions: SKW3, 72 h. The essentials:
as §1

In a further series the test system is MDA-MB-468. In words: Antitumor activity against human MDA468 cells up to 50 uM after 3 days by WST1 assay. Type of series: functional, cell-based. The essentials:
as §1

A further series deals with COLO 205. In words: Antitumor activity against human COLO205 cells after 3 days by WST1 assay. Format: functional, cell-based. As to conditions: for pIC50: COLO 205, 72 h. An outline of the steps: as §1
Series [6] can be described thus: Antitumor activity against human MDA468 cells after 3 days by WST1 assay. As to conditions: MDA-MB-468, 72 h. Format: functional, cell-based. The essentials: as §1
The test system of another series is T47D. The series can be described thus: Antitumor activity against human T47D cells up to 50 uM after 3 days by WST1 assay. Format: functional, cell-based. The essentials:
as §1

A further series has as its system PC-3. In words: Antitumor activity against human PC3 cells up to 50 uM after 3 days by WST1 assay. Format: functional, cell-based. The essentials:
as §1

Series [7] in a line: Cytotoxicity against human CCD-967 cells up to 50 uM after 3 days by WST1 assay. Type of series: cell-based. As to conditions: ccd-967, 72 h. An outline of the steps: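 Cells grown in Iscove's MDM with 5% FCS, 50 µM 2-mercaptoethanol and antibiotics, kept subconfluent if adherent. Seeded in triplicate at 10^4 cells/100 µL with compounds (in water) added at once, 0 to 100 µM final. WST.1 formazan read at 440 nm on day 3; IC50 from OD versus concentration.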

The subject of another series is SNB-19. The series can be described thus: Antitumor activity against human SNB19 cells up to 50 uM after 3 days by WST1 assay. Type of series: functional, cell-based. An outline of the steps:
as §1

Series [8] is described as follows: Antitumor activity against human LOX cells after 3 days by WST1 assay. As to conditions: 72 h. Format: functional, cell-based. An outline of the steps:
as §1

Another series has as its system OCI-AML2. In words: Antitumor activity against human OCI-AML2 cells after 3 days by WST1 assay. Type of series: functional, cell-based. As to conditions: OCI-AML2, 72 h. The essentials: as §1
In a further series the test system is Hs-578T. In words: Antitumor activity against human Hs 578T cells up to 50 uM after 3 days by WST1 assay. Type of series: functional, cell-based. An outline of the steps: as §1
Series [9] in a line: Antitumor activity against human OCI-My 2 cells after 3 days by WST1 assay. Format: functional, cell-based. As to conditions: 72 h. An outline of the steps:
as §1

For `Cc1cc(=O)[nH]c(=O)n1[C@@H]1O[C@H](CO)[C@@H](O)[C@H]1O`, the pIC50 (with MCF7 [1]; in [2]; in series [3]; with OVCAR-4; in series [5]; with COLO 205) was under 4.30 throughout. The pIC50 (in series [6]; in [8]; in the series on OCI-AML2; in series [9]) was under 4.30 each time. The result with MCF7 [4], in the series with MDA-MB-468, in the series on T47D, in the series with PC-3, in the series with SNB-19 and in the series on Hs-578T was inactive. Also, in series [7], the Activity result was “Not Active”.

As for `O=c1[nH]c(=O)n([C@@H]2O[C@H](CO)[C@@H](O)[C@H]2O)c(I)c1F`, the negative logarithm of the IC50 (pIC50) (in the series on MCF7 [1]; in series [2]; in series [3]; with OVCAR-4; in series [5]; in the series with COLO 205) was under 4.30 each time. For the same compound, the pIC50 (in series [6]; in series [8]; in the series on OCI-AML2; in series [9]) was under 4.30 throughout. The outcome in the series on MCF7 [4], with MDA-MB-468, in the series on T47D, in the series on PC-3, with SNB-19 and in the series on Hs-578T was inactive. Moreover, the Activity entry in [7] is recorded as “Not Active”.

With `O=c1[nH]c(=O)n([C@@H]2O[C@H](CO)[C@@H](O)[C@H]2O)c(I)c1Br`, the pIC50 (in the series on MCF7 [1]; in series [2]; in series [3]; in the series with OVCAR-4; in [5]; with COLO 205) was under 4.30 throughout. Besides, the pIC50 (in series [6]; in series [8]; with OCI-AML2; in [9]) was under 4.30 each time. In addition, the result with MCF7 [4], in the series with MDA-MB-468, in the series on T47D, with PC-3, in the series on SNB-19 and with Hs-578T was inactive. Also, the Activity entry in series [7] is given as “Not Active”.

For the compound `O=c1cc(NO)n([C@@H]2O[C@H](CO)[C@@H](O)[C@H]2O)c(=O)[nH]1`, the pIC50 (in the series with MCF7 [1]; in series [2]; in series [3]; in series [5]; in [6]; in [8]) was under 4.30 each time. Moreover, the pIC50 (in the series with OCI-AML2; in series [9]) was under 4.30 each time. For the same compound, the outcome in the series on OVCAR-4, in the series on MCF7 [4], in the series with MDA-MB-468, in the series with COLO 205, with T47D and with PC-3 was inactive. In addition, the outcome with SNB-19 and in the series on Hs-578T was inactive. Also, in [7], the Activity entry is given as “Not Active”.

Take `N#Cc1cc(=O)[nH]c(=O)n1[C@@H]1O[C@H](CO)[C@@H](O)[C@H]1O`: the pIC50 (with MCF7 [1]; in series [2]; in series [3]; in the series on OVCAR-4; in series [5]; with COLO 205) was under 4.30 in each case. The pIC50 (in series [6]; in [8]; in the series with OCI-AML2; in [9]) was under 4.30 in each case. Moreover, the outcome in the series with MCF7 [4], with MDA-MB-468, in the series with T47D, in the series with PC-3, in the series with SNB-19 and in the series on Hs-578T was inactive. Also, the Activity result in [7] is reported as “Not Active”.

In the case of `O=c1cc(I)n([C@@H]2O[C@H](CO)[C@@H](O)[C@H]2O)c(=O)[nH]1`, the pIC50 with MCF7 [1] was under 4.30; in series [2], 4.82; in series [3], under 4.30; in the series on OVCAR-4, under 4.30; in series [5] it was 4.72; with COLO 205 it was under 4.30. Further, the pIC50 in series [6] was under 4.30; in series [8], under 4.30; in the series on OCI-AML2, under 4.30; in series [9], 4.56. In addition, the outcome in the series on MCF7 [4], with MDA-MB-468, in the series with T47D, with PC-3, in the series on SNB-19 and in the series with Hs-578T was inactive. Also, the Activity entry in series [7] is “Not Active”.

In the case of `[N-]=[N+]=Nc1cc(=O)[nH]c(=O)n1[C@@H]1O[C@H](CO)[C@@H](O)[C@H]1O`, the pIC50 (in the series on MCF7 [1]; in series [2]; in series [3]; with OVCAR-4; in series [5]; in the series on COLO 205) was under 4.30 in each case. For the same compound, the pIC50 (in [6]; in series [8]; with OCI-AML2; in [9]) was under 4.30 in each case. The result in the series with MCF7 [4], in the series on MDA-MB-468, in the series on T47D, with PC-3, in the series with SNB-19 and with Hs-578T was inactive. The Activity entry in series [7] is given as “Not Active”.

As for `O=c1cnn([C@@H]2O[C@H](COP(=O)(O)O)[C@@H](O)[C@H]2O)c(=O)[nH]1` [6-AZA-URIDINE MONOPHOSPHATE], the pIC50 with MCF7 [1] is under 4.30; in series [2] it was 5.21; in [3], under 4.30; in the series with OVCAR-4, under 4.30; in series [5], 5.55; in the series with COLO 205, under 4.30. For the same compound, the pIC50 in series [6] is under 4.30; in series [8], 5.17; with OCI-AML2, 4.80; in [9] it was 4.73. Moreover, the outcome in the series with MCF7 [4], with MDA-MB-468, with T47D, with PC-3, in the series on SNB-19 and in the series on Hs-578T was inactive. Moreover, the Activity entry in series [7] is “Not Active”.

For the origin of these results see ChEMBL document CHEMBL1152809, “Structure-activity relationships of orotidine-5'-monophosphate decarboxylase inhibitors as anticancer agents” (J Med Chem, 2009).
